For one assay, the system named is PC-3M. Briefly: Antimetastatic activity in human PC3M cells transfected with TRPV2 siRNA at 5 to 20 uM after 24 hrs by transwell migration assay. Format: functional, cell-based.
Assay [1] deals with T1, Transient receptor potential cation channel subfamily V member 3 (Mus musculus) (UniProt Q8K424).
T1 sequence (whole entry): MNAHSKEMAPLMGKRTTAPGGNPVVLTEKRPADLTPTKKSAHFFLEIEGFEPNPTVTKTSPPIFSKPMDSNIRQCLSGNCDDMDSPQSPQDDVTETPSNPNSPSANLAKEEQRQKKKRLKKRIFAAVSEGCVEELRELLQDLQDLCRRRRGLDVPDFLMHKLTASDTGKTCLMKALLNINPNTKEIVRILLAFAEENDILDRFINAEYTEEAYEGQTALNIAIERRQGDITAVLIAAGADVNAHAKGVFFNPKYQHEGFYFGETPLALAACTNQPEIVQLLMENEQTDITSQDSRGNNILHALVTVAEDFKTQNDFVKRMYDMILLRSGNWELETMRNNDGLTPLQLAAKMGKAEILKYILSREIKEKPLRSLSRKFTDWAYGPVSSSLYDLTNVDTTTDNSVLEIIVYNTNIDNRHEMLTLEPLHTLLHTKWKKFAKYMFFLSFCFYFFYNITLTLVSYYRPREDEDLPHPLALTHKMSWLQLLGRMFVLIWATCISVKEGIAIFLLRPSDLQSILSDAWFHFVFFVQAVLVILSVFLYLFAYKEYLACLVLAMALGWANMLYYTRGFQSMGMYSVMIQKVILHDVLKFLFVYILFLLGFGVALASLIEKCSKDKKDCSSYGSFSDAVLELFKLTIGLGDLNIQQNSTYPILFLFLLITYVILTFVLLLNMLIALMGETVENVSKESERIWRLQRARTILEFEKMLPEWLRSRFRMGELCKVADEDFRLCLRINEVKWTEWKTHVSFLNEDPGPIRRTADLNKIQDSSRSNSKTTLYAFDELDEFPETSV
The experiment in a line: Antagonist activity at mouse TRPV3 expressed in HEK293T cells assessed as inhibition of 2-APB evoked currents at 3 to 10 uM -60 mV holding potential by whole-cell patch clamp assay. It counts as cell-based. In a few lines:
(§1)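 Whole-cell voltage clamp of transiently transfected HEK293T cells co-expressing GFP, recorded 36-96 h post-transfection. Hold -60 mV; pipettes 3-7 MΩ. Bath 165 mM NaCl, 10 mM HEPES pH 7.3; pipette 140 mM KCl, 10 mM HEPES pH 7.3. Room temperature (~25 °C). IC50 from Hill fits of I/I0, the current ratio after vs before inhibitor; mean ± SEM.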
On the technique in general: The patch-clamp technique gives a direct electrical read-out from membranes.

Assay [2] concerns the target Transient receptor potential cation channel subfamily V member 4 (Mus musculus) (UniProt Q9EPK8). Briefly: Antagonist activity at mouse TRPV4 expressed in HEK293T cells assessed as inhibition of GSK-1016790A evoked currents at 3 to 10 uM -60 mV holding potential by whole-cell patch clamp assay. It counts as cell-based. In a few lines: as §1
Assay [3] concerns T2, Transient receptor potential cation channel subfamily V member 2 (Mus musculus), Q9WTR1 [L505T].
T2 sequence (whole entry): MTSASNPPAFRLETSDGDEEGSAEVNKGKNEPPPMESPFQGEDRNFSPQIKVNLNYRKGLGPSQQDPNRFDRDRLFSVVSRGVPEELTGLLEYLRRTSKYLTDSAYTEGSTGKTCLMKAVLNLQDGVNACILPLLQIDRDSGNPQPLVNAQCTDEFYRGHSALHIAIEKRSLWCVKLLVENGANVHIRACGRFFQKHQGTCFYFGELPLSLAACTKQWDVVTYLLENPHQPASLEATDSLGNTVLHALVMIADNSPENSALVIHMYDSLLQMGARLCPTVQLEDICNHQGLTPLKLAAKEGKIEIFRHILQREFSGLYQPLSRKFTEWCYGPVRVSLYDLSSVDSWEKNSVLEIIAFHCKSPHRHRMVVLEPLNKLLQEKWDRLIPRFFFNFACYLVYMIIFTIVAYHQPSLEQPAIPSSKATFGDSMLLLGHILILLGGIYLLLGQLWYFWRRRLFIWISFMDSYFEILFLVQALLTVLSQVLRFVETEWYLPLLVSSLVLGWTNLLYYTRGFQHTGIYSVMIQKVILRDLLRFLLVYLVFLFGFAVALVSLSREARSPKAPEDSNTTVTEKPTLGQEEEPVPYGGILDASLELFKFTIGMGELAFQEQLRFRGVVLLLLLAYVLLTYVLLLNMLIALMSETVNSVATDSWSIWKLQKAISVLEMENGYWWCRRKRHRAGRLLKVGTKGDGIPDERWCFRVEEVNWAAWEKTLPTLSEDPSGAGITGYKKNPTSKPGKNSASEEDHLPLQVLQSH
Briefly: Antagonist activity at mouse TRPV2 L505T mutant expressed in HEK293T cells assessed as inhibition of 2-APB evoked currents at -60 mV holding potential by whole-cell patch clamp assay. Format: cell-based. In a few lines: as §1

Assay [4] has as its system T3, Transient receptor potential cation channel subfamily V member 2 (Mus musculus), Q9WTR1 [F467S].
T3 sequence (whole entry): T2 sequence (whole entry) with F467S, T505L
Briefly: Antagonist activity at mouse TRPV2 F467S mutant expressed in HEK293T cells assessed as inhibition of 2-APB evoked currents at 0.3 to 3 uM by whole-cell patch clamp assay. Format: cell-based. In a few lines: as §1

The next assay relates to Mus musculus. The experiment in a line: Antagonist activity at mouse TRPV2/LPAR1 expressed in LPA-stimulated HEK293T cells assessed as inhibition of 2-APB evoked currents at 10 uM dosed 3 mins after LPA stimulation by whole-cell patch clamp assay. The method in brief: as §1
The species named for a further assay is Homo sapiens. The experiment in a line: Inhibition of LPA-induced TRPV2/LPAR1 mediated cell migration in human PC3M cells at 20 uM after 24 hrs by transwell migration assay. It counts as cell-based.

Positions count from the first letter of the chain named. Activity calls are given as the source filed them. The calls are words filed in the database; no cut-off is given here.

Sequence of Transient receptor potential cation channel subfamily V member 4 (Mus musculus) (Q9EPK8 whole entry): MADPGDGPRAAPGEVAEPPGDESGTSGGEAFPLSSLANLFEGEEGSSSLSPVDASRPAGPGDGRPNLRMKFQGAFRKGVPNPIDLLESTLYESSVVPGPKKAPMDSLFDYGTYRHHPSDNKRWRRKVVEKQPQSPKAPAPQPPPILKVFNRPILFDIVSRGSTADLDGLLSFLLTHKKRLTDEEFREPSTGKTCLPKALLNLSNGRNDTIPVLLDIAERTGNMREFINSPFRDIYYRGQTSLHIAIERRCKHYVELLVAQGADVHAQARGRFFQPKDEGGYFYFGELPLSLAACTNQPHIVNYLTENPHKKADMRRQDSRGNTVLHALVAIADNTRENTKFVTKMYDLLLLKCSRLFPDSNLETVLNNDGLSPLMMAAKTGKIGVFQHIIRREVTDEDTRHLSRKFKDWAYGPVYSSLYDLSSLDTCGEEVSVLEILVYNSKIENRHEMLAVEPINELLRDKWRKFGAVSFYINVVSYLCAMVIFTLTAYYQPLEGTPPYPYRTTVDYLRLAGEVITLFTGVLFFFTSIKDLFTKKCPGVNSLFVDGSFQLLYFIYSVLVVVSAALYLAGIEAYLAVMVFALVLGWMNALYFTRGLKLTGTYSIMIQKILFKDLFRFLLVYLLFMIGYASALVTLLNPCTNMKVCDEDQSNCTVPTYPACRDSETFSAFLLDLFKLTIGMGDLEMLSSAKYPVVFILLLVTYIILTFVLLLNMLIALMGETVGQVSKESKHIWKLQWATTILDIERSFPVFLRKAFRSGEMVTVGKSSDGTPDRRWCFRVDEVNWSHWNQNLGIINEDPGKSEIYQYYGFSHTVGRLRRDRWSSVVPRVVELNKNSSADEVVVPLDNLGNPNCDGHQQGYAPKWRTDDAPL

On to `CCCN(C)c1cc(C(F)(F)F)nc(SCCC(=O)NCc2ccco2)n1`, for which the outcome with PC-3M was inactive. Further, the inhibition entry in assay [1], in assay [2], in assay [3] and in assay [4] was “inactive” throughout. For the same compound, the inhibition entry with Mus musculus and in the assay listed under Homo sapiens was “Active” in each case.

These data come from ChEMBL document CHEMBL4422635, “Structure-Based Discovery of a Subtype-Selective Inhibitor Targeting a Transient Receptor Potential Vanilloid Channel” (J Med Chem, 2019).
